Measured values gathered from unrelated publications.
Each line is one published result; the experiments were not run side by side.

CN(C)C(=O)Oc1cc(OC(=O)N(C)C)cc(-c2cc3ccc(O)cc3o2)c1
AUC(0-t) (male rat; plasma; oral; 5 mg/kg): 17.7 ng·h/mL

[2H]C([2H])([2H])n1cc2cc(Nc3nc(=O)n(Cc4ncn(C)n4)c(=O)n3Cc3cc(F)c(F)cc3F)c(Cl)cc2n1
AUC(0-t) (male Sprague-Dawley rat; plasma; intravenous; 5 mg/kg): 89900 ng·h/mL

Cl.Cl.O=C(CCN1CCCCC1)c1ccc(-c2ccc(C(=O)CCN3CCCCC3)cc2)cc1
AUC(0-t) (Sprague-Dawley rat; plasma; oral; 25 mg/kg): 135 ng·h/mL

N=c1c2c(-c3ccccc3)c(-c3ccccc3)n(Cc3ccccc3)c2ncn1[C@H]1CC[C@H](O)CC1
AUC(0-inf) (male Sprague-Dawley rat; plasma; oral; 2 mg/kg; single dose): 1500 ng·h/mL

O=C([O-])C(=O)[O-].[NH-][C@@H]1CCCC[C@H]1[NH-].[Pt+4] (relative stereo)
AUC(0-inf) (rat; plasma; oral; 10 mg/kg): 170 ng·h/mL

COC(=O)C(NC(=O)c1cn(CCCCCF)c2ccccc12)C(C)(C)C (stereo not shown)
AUC(0-t) (male Sprague-Dawley rat; plasma; subcutaneous; 50 µg/kg): 8.61 ng·h/mL

CCCCCCCC(=O)N[C@@H](CCCCN)C(=O)N[C@@H](CCCCN)C(=O)N[C@@H](C)C(=O)N[C@@H](CC(C)C)C(=O)N[C@@H](CCCCN)C(=O)N[C@@H](CC(C)C)C(=O)N[C@@H](C)C(=O)N[C@@H](CCCCN)C(=O)N[C@@H](CCCCN)C(=O)N1CCC[C@H]1C(=O)N[C@@H](CC(C)C)C(=O)N[C@@H](CCCCN)C(=O)N[C@@H](CC(C)C)C(=O)N[C@@H](CC(C)C)C(=O)N[C@@H](CCCCN)C(N)=O
AUC(0-inf) (male Sprague-Dawley rat; blood; intravenous; 3 mg/kg; infusion): 273 ng·h/mL

[2H]C([2H])(c1cc(F)c(F)cc1F)n1c(=O)n(Cc2ncn(C)n2)c(=O)[nH]/c1=N\c1cc2cn(C)nc2cc1Cl
AUC(0-t) (male Sprague-Dawley rat; plasma; oral; 25 mg/kg): 451000 ng·h/mL

CCC[C@@](N)(CO)CCc1ccc(OCCCCCC(C)C)cc1
AUC(0-t) (rat; plasma; oral; 30 mg/kg): 6.18 µM·h

CCCCCn1nc(C(=O)Nc2cccc3ccccc23)c2ccccc21
AUC(0-t) (male Long-Evans rat; plasma; intraperitoneal; 3 mg/kg): 304 ng·h/mL

CC(C)(C)[C@H](NC(=O)[C@H](CCONC(=N)N)NC(=O)Cc1ccc(CNC(=N)N)cc1)C(=O)N[C@@H](CCONC(=N)N)C(=O)NCc1ccc(C(=N)N)cc1
AUC(0-t) (male Sprague-Dawley rat; plasma; intraperitoneal; 2.5 mg/kg): 9350 ng·h/mL

Cn1cnc(Cn2c(=O)[nH]/c(=N\c3cc4cn(C)nc4cc3Cl)n(Cc3cc(F)c(F)cc3F)c2=O)n1
AUC(0-t) (male Sprague-Dawley rat; plasma; oral; 25 mg/kg): 515000 ng·h/mL

CCCCCn1cc(C(=O)Nc2cccc3ccccc23)c2ccccc21
AUC(0-t) (male Long-Evans rat; plasma; intraperitoneal; 3 mg/kg): 4240 ng·h/mL
